# Experimental data reported in ChEMBL document CHEMBL1255471, “Effects of inoculum, pH, and cations on the in vitro activity of fidaxomicin (OPT-80, PAR-101) against Clostridium difficile” (2010).
# How the values were obtained:
# Type in all cases: functional
# Clostridioides difficile [1] = test: Antibacterial activity against Clostridium difficile ATCC 9689 by CLSI agar dilution method using 10^5 to 10^8 CFU/ml inoculum
# Procedure, shortened: (§1)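 CLSI agar dilution in a glove box (10% H2, 5% CO2, 85% N2). A ~10^8 CFU/ml suspension was serially diluted 10-fold to 10^5–10^8 CFU/ml and 2 μl was spotted (10^2–10^5 CFU/spot). Runs were done at least in duplicate; the mode was reported, or the higher value when replicates split evenly.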
# Clostridioides difficile [2] = test: Antibacterial activity against Clostridium difficile ATCC 700057 by CLSI agar dilution method using 10^5 to 10^8 CFU/ml inoculum; procedure, shortened: as §1
# Clostridioides difficile [3] = test: Antibacterial activity against Clostridium difficile ATCC 700057 in presence of 33 mg/L of calcium ion by CLSI agar dilution method
# Clostridioides difficile [4] = test: Antibacterial activity against Clostridium difficile ATCC 700057 in presence of 45 mg/L of calcium ion by CLSI agar dilution method
# Clostridioides difficile [5] = test: Antibacterial activity against Clostridium difficile ATCC 700057 in presence of 75 mg/L of calcium ion by CLSI agar dilution method
# Clostridioides difficile [6] = test: Antibacterial activity against Clostridium difficile ATCC 9689 in presence of 33 mg/L of calcium ion by CLSI agar dilution method
# Clostridioides difficile [7] = test: Antibacterial activity against Clostridium difficile ATCC 9689 in presence of 45 mg/L of calcium ion by CLSI agar dilution method
# Clostridioides difficile [8] = test: Antibacterial activity against Clostridium difficile ATCC 9689 in presence of 75 mg/L of calcium ion by CLSI agar dilution method
# Clostridioides difficile [9] = test: Antibacterial activity against Clostridium difficile ATCC 700057 in presence of 21 mg/L of magnesium ion by CLSI agar dilution method
# Clostridioides difficile [10] = test: Antibacterial activity against Clostridium difficile ATCC 700057 in presence of 30 mg/L of magnesium ion by CLSI agar dilution method
# Clostridioides difficile [11] = test: Antibacterial activity against Clostridium difficile ATCC 700057 in presence of 57 mg/L of magnesium ion by CLSI agar dilution method
# Clostridioides difficile [12] = test: Antibacterial activity against Clostridium difficile ATCC 9689 in presence of 21 mg/L of magnesium ion by CLSI agar dilution method
# Clostridioides difficile [13] = test: Antibacterial activity against Clostridium difficile ATCC 9689 in presence of 30 mg/L of magnesium ion by CLSI agar dilution method
# Clostridioides difficile [14] = test: Antibacterial activity against Clostridium difficile ATCC 9689 in presence of 57 mg/L of magnesium ion by CLSI agar dilution method
# Clostridioides difficile [15] = test: Ratio of MIC for Clostridium difficile ATCC 700057 at pH 6.2 to MIC for Clostridium difficile ATCC 700057 at pH 7.9 by CLSI agar dilution method
# Procedure, shortened: (§2)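 Agar dilution MICs were measured over anaerobic pH 6.2–8.0. Media were buffered with 100 mM NaH2PO4 (pH 7) or TAPS (pH 8) and set in ambient air above the target pH. After 3 h equilibration in the chamber (5% CO2), anaerobic pH was checked with a flat-bottomed probe. The pH 8.0 run was repeated, and ratios were taken between MICs at the two pH values.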
# Clostridioides difficile [16] = test: Ratio of MIC for Clostridium difficile ATCC 9689 at pH 6.2 to MIC for Clostridium difficile ATCC 9689 at pH 7.9 by CLSI agar dilution method; procedure, shortened: as §2
# Clostridioides difficile [17] = test: Ratio of MIC for Clostridium difficile ATCC 700057 at pH 7 to MIC for Clostridium difficile ATCC 700057 at pH 7.9 by CLSI agar dilution method; procedure, shortened: as §2
# Clostridioides difficile [18] = test: Ratio of MIC for Clostridium difficile ATCC 9689 at pH 7 to MIC for Clostridium difficile ATCC 9689 at pH 7.9 by CLSI agar dilution method; procedure, shortened: as §2
# Clostridioides difficile [19] = test: Ratio of MIC for Clostridium difficile ATCC 700057 at pH 6 to MIC for Clostridium difficile ATCC 700057 at pH 7.5 by broth microdilution method
# Procedure, shortened: (§3)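 Broth microdilution in brucella broth buffered at 10 or 100 mM with NaH2PO4·H2O (pH 7.0), MOPS (pH 8.0) or TAPS (pH 9.0), pH set in ambient air. Final anaerobic pH ranges were 6–7.6 (10 mM) and 6–8.1 (100 mM). Plates were equilibrated anaerobically for at least 3 h before inoculation. Data were pooled from three experiments, and ratios were taken between MICs at the two pH values.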
# Clostridioides difficile [20] = test: Ratio of MIC for Clostridium difficile ATCC 700057 at pH 6 to MIC for Clostridium difficile ATCC 700057 at pH 8.1 by broth microdilution method; procedure, shortened: as §3
# Clostridioides difficile [21] = test: Ratio of MIC for Clostridium difficile ATCC 9689 at pH 6 to MIC for Clostridium difficile ATCC 9689 at pH 7.5 by broth microdilution method; procedure, shortened: as §3
# Clostridioides difficile [22] = test: Ratio of MIC for Clostridium difficile ATCC 9689 at pH 6 to MIC for Clostridium difficile ATCC 9689 at pH 8.1 by broth microdilution method; procedure, shortened: as §3
SMILES,MIC (Clostridioides difficile [3]) [µg/mL],MIC (Clostridioides difficile [6]) [µg/mL],MIC (Clostridioides difficile [9]) [µg/mL],MIC (Clostridioides difficile [12]) [µg/mL],Ratio (Clostridioides difficile [19]),Ratio (Clostridioides difficile [20]),Ratio (Clostridioides difficile [21]),Ratio (Clostridioides difficile [22]),further results
CCc1c(Cl)c(O)c(Cl)c(O)c1C(=O)O[C@H]1[C@H](O)[C@H](OC)[C@H](OC/C2=C\C=C\C[C@H](O)/C(C)=C/[C@H](CC)[C@@H](O[C@@H]3OC(C)(C)[C@@H](OC(=O)C(C)C)[C@H](O)[C@@H]3O)/C(C)=C/C(C)=C/C[C@@H]([C@@H](C)O)OC2=O)O[C@@H]1C [FIDAXOMICIN],0.125,0.063,0.125,0.063,8,16,8,16,MIC (Clostridioides difficile [1]): 0.063 µg/mL; MIC (Clostridioides difficile [2]): 0.125 µg/mL; MIC (Clostridioides difficile [4]): 0.125 µg/mL; MIC (Clostridioides difficile [5]): 0.125 µg/mL; MIC (Clostridioides difficile [7]): 0.063 µg/mL; MIC (Clostridioides difficile [8]): 0.063 µg/mL; MIC (Clostridioides difficile [10]): 0.125 µg/mL; MIC (Clostridioides difficile [11]): 0.125 µg/mL; MIC (Clostridioides difficile [13]): 0.063 µg/mL; MIC (Clostridioides difficile [14]): 0.063 µg/mL; Ratio (Clostridioides difficile [15]): 8; Ratio (Clostridioides difficile [16]): 8; Ratio (Clostridioides difficile [17]): 8; Ratio (Clostridioides difficile [18]): 8
CN[C@H](CC(C)C)C(=O)N[C@H]1C(=O)N[C@@H](CC(N)=O)C(=O)N[C@H]2C(=O)N[C@H]3C(=O)N[C@H](C(=O)N[C@H](C(=O)O)c4cc(O)cc(O)c4-c4cc3ccc4O)[C@H](O)c3ccc(c(Cl)c3)Oc3cc2cc(c3O[C@@H]2O[C@H](CO)[C@@H](O)[C@H](O)[C@H]2O[C@H]2C[C@](C)(N)[C@H](O)[C@H](C)O2)Oc2ccc(cc2Cl)[C@H]1O [VANCOMYCIN],1,1,1,1,8,16,8,16,–
